Measured values pooled from the literature.
Each line is one published result; the experiments were not run side by side.
Target: Serine/threonine-protein kinase MAK (MAK, Homo sapiens, UniProt P20794)
One construct used (P20794 1-623): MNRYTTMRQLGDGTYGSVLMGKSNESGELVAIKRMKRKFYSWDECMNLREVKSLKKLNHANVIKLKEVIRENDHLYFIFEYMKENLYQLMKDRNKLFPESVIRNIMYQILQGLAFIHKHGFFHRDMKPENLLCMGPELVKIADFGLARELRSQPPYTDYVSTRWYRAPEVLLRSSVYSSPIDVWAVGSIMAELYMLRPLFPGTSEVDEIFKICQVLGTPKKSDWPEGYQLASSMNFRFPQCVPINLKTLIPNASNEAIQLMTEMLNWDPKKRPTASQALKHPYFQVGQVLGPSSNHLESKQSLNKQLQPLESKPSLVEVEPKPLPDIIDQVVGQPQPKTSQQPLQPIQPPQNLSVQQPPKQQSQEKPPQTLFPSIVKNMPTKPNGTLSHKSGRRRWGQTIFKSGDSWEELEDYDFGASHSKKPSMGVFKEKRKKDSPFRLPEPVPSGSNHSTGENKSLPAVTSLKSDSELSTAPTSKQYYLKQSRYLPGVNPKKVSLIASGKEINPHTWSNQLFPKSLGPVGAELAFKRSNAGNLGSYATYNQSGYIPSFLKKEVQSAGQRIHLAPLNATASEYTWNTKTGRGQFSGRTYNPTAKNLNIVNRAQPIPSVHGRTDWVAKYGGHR

CCCCN(CCCC)C(=O)CN1C[C@H](c2cc(OC)c3c(c2)OCO3)[C@@H](C(=O)O)[C@@H]1CC(C)(C)CCC
remaining binding (cell-free assay; competition with immobilised ligand; 1 µM): 100%

CN(c1nccc(-c2cnn3ncccc23)n1)C1CC1
remaining binding (binding; 1 µM): 100%

O=C(O)[C@H]1[C@H](Cn2nnc3ccccc3c2=O)CC[C@@H]1C(=O)c1ccc(OCCC2CCOCC2)cc1
remaining binding (binding; competition with immobilised ligand; 1 µM): 95%

O=C(NCC1CCOCC1)c1n[nH]cc1NC(=O)c1c(F)cccc1F
remaining binding (binding; competition with immobilised ligand; 1 µM): 56%

COc1cnc(Nc2cccc(S(N)(=O)=O)c2)nc1N1CCN(c2ccccc2)CC1
remaining binding (binding; competition with immobilised ligand; 1 µM): 100%

CNC(=O)Nc1ccc2c(c1)[C@@]1(CC2)OC(=O)N(CC(=O)N(Cc2ccc(F)cc2)[C@@H](C)C(F)(F)F)C1=O
remaining binding (cell-free assay; competition with immobilised ligand; 1 µM): 100%

COc1cnc(Nc2cccc(S(N)(=O)=O)c2)nc1N1CCN(c2ccccc2)C(=O)C1
remaining binding (binding; competition with immobilised ligand; 1 µM): 96%

N[C@H]1CCN(c2nccc(-c3cnn4ncccc34)n2)C1
remaining binding (binding; 1 µM): 78%

O=C(NCCCN1CCOCC1)c1ccc(Nc2ncc(Cl)c(-c3ccc(Cl)s3)n2)cc1
remaining binding (binding; competition with immobilised ligand; 1 µM): 100%

C=CC(=O)N1CCC(C(=O)NCC(=O)N2CCN(c3nc(-c4cnc(N)nc4C(F)F)nc(N4CCOCC4)n3)CC2)CC1
remaining binding (binding; competition with immobilised ligand; 1 µM): 100%

C[C@H]1CCN(c2nccc(-c3cnn4ncccc34)n2)C1
remaining binding (binding; 1 µM): 66%

C[C@@H](c1cccc(C#N)c1)n1cc(Cl)cc(C(N)=O)c1=N
remaining binding (binding; competition with immobilised ligand; 1 µM): 94%

F[C@@H]1CCN(c2nccc(-c3cnn4ncccc34)n2)C1
remaining binding (binding; 1 µM): 86%

c1cncc(-c2cccc(Nc3nccc(NC4CCCCC4)n3)c2)c1
remaining binding (binding; competition with immobilised ligand; 10 µM): 61%

Cc1cnn2ncc(-c3ccnc(N(C)C)n3)c2c1
remaining binding (binding; 1 µM): 46%

O=C(c1ccc(Nc2nccc(-c3cc4ccccc4s3)n2)cc1)N1CCC(N2CCCC2)CC1
remaining binding (binding; competition with immobilised ligand; 1 µM): 100%

CO[C@H]1CC[C@H](CNc2ccc(S(=O)(=O)NC(=O)c3ccc(N4CCN(CC5=C(c6ccc(Cl)cc6)CC(C)(C)CC5)CC4)cc3Oc3cnc4[nH]ccc4c3)cc2[N+](=O)[O-])CC1
remaining binding (cell-free assay; competition with immobilised ligand; 1 µM): 90%

O=C(c1ccc(Nc2ncc(Cl)c(-c3cc4ccccc4s3)n2)cc1)N1CCC(N2CCCC2)CC1
remaining binding (binding; competition with immobilised ligand; 1 µM): 100%

CCC(=O)N[C@H]1CC[C@@H](C(=O)N(C)c2ccc(-c3nc4ccccc4o3)cc2)C1
remaining binding (cell-free assay; competition with immobilised ligand; 1 µM): 85%

COc1ccnn2ncc(-c3ccnc(N(C)C)n3)c12
remaining binding (binding; 1 µM): 100%

CS(=O)(=O)N1CCCC(NC(=O)[C@H](CCC2CCCCC2)NC(=O)c2ccc(CNC(=O)c3cnc4ccccn34)cc2)C1 (stereo partly shown)
remaining binding (cell-free assay; competition with immobilised ligand; 0.1 µM): 100%

C[C@@H](c1ccc(-n2cnc3c(N)ncnc32)cc1)N1CCc2nn(C)c(Cc3ccccc3)c2C1=O
remaining binding (binding; competition with immobilised ligand; 0.1 µM): 82%
